MEKK2 WT-MEK5: raises or lowers MEK5 binding to wildtype human MEKK2 PB1 domain; Q9Y2U5; bead flow cytometry, Alexa488-MEK5 binding to MEKK2 WT; actives lie on both sides; binding response (% of control), % at 10 µM; 1.1% of 290,000 active; AID 1531; in the data active means binding response below about 67% or above about 130%
MEKK3 PB1 HTS: raises or lowers MEK5 binding to the human MEKK3 PB1 domain; Q99759; bead-based flow cytometry, Alexa488-MEK5 binding to MEKK3; actives lie on both sides; 0 = blocked by unlabeled MEK5, 100 = vehicle; binding response (% of control), % at 10 µM; 1.4% of 290,000 active; AID 1529;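 active means binding response more than 3 SD above or below the average of its plate-row segment, actives on both sides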;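 further: Alexa488 bead fluorescence after subtracting the streptavidin-only scavenger bead signal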
Target sequence (Q99759 whole entry, looked up, the tested form may be a part): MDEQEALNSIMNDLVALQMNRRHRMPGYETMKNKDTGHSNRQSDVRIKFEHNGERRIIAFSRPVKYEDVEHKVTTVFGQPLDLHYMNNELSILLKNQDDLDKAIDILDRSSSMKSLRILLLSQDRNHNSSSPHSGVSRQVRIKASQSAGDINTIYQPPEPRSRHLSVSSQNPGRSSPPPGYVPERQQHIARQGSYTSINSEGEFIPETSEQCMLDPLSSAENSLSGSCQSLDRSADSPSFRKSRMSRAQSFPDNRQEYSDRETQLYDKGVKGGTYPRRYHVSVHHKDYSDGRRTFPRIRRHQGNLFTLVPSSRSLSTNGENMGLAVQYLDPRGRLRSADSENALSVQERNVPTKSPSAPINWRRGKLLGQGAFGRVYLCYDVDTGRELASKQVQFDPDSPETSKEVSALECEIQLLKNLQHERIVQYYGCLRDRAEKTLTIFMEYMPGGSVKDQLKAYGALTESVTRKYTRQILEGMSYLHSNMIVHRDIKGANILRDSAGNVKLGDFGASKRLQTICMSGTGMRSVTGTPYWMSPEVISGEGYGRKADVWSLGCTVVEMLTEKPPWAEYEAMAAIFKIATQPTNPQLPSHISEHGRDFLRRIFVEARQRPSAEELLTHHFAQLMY
UBC13 polyUb: blocks human UBC13 polyubiquitin chain formation. AID 485273. inhibition, % at 20 µM. TR-FRET. 0.47% of 330,000 active; in the data active means inhibition above about 45%, passing the limit was not always enough
MEKK2 mut-MEK5: signal of MEK5 binding to mutant human MEKK2 PB1 domain; bead flow cytometry, Alexa488-MEK5 binding to MEKK2 mutant; 0.35% of 290,000 active; AID 1530; percent response, % at 10 µM; in the data active means percent response above about 24%, passing the limit was not always enough
Apaf1 inhib: human Apaf-1 inhibition. O14727. reconstituted apoptosome caspase-3 activity, DEVD-Rh110 fluorescence. inhibition, % at 20 µM. 0.71% of 330,000 active. AID 489030; active means inhibition of at least 40% at 20 µM
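System: reconstituted apoptosome with Apaf-1, cytochrome c, caspase-9, procaspase-3, dATP; Signal: Rh110 fluorescence intensity; Schedule: 30 min compound preincubation, 50 min activation, room temperature; Reagent: cytochrome c trigger plus (Z-DEVD)2-Rh110 caspase-3 substrate.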
MEKK2wt confirm: raises or lowers MEK5 binding to wildtype human MEKK2, retest; 2.4% of 5,900 active; bead flow cytometry, Alexa488-MEK5 binding to MEKK2 WT; actives lie on both sides; binding response (% of control), % at 10 µM; AID 1892; shares compounds with MEKK3 PB1 HTS; in the data active means binding response below about 16% or above about 210%; inactive means in between
MEKK2mut-MEK5: signal of MEK5 binding to mutant human MEKK2, retest. percent response, % at 10 µM. bead flow cytometry, Alexa488-MEK5 binding to MEKK2 mutant. shares compounds with MEKK3 PB1 HTS. AID 1893. 2% of 5,900 active; in the data active means percent response mostly above about 71%, no sharp cut-off; inactive means mostly below about 38%;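 further: higher means compound restores mutant binding toward wildtype level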
MEKK3 confirm: confirmation of inhibitors of MEK5 binding to human MEKK3. shares compounds with MEKK3 PB1 HTS. bead flow cytometry, Alexa488-MEK5 binding to MEKK3; stronger effect = lower value. binding response (% of control), % at 10 µM. 1.8% of 5,900 active;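 active means binding response below 72% of control, or above a set upper limit, though filed actives all read lower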
Hits are given with their value; 0 = inactive; - = no result shown; [ ] = another dose, or the depositor's remark. Sampled rows, rich in hits. Any-hit rate of the full collection: about 2.9%.

SMILES	MEKK2 WT-MEK5	MEKK3 PB1 HTS	UBC13 polyUb	MEKK2 mut-MEK5	Apaf1 inhib	MEKK2wt confirm	MEKK2mut-MEK5	MEKK3 confirm
COc1ccc(-c2cc(C(=O)Nc3cccnc3)no2)cc1OC	0	0	0	0	0	-	-	-
NS(=O)(=O)c1ccc(CCNCc2cc(Cl)ccc2OCc2ccccc2)cc1	144	0	0	0	0	0	0	0
COc1cc2ccccc2cc1C(=O)N(CCN(C)C)c1nc2c(F)cc(F)cc2s1	0	0	0	0	0	-	-	-
Cc1ccccc1NC(=O)NC(N)=O	-4.0	0	0	0	0	-	-	-
c1ccc(-c2nc(-c3ccco3)n3ccccc23)cc1	58[inhibitor]	0	0	0	0	0	0	0
COc1ccc(OC)c(/C=N/NC(=O)CCc2ccc(O)c(O)c2)c1	0	136	0	0	0	0	0	0
Cc1cccc(N(CC(N)=O)C2SC(=O)N(c3ccccc3)C2=O)c1 (stereo not given)	0	0	0	0	0	-	-	-
COC(=O)c1cc(NC(=O)c2cc(C(C)(C)C)nn2Cc2ccc(F)cc2)ccc1N1CCOCC1	0	133	0	0	0	0	0	0
O=C(CCc1nnc(CCCc2ccccc2)o1)NCCc1ccccc1	0	0	0	0	0	-	-	-
CCCN(C(=O)Cc1ccc(S(=O)(=O)N2CCOCC2)s1)c1c(N)n(Cc2ccccc2)c(=O)[nH]c1=O	0	0	0	0	0	-	-	-
COc1cc(/C=C/C(=O)OCC(=O)Nc2cc(C(F)(F)F)ccc2N2CCOCC2)ccc1O	0	152	0	0	0	0	0	0
O=C(C[n+]1cccc2ccccc21)c1ccc(Br)cc1	-	24[inhibitor]	0	234	0	0	0	0
C#CCOCCOCCOCCNc1nc(N2CCN(C(=O)[C@H](CCC(=O)O)n3cc(C(N)CC(C)C)nn3)CC2)nc(N2CCN(C(=O)[C@H](CCC(=O)O)n3cc(C(N)[C@H](C)CC)nn3)CC2)n1 (stereo not given in full)	0	0	0	0	0	-	-	-
Cc1cc(N)ccc1-n1nc2ccccc2n1	-	-	0	-	0	-	-	-
Cc1sc2nc(CN3CCOCC3)nc(NS(=O)(=O)c3cc(Cl)ccc3Cl)c2c1C	-	-	0	-	0	-	-	-
Cc1cccc(NC(=O)/C(C#N)=C/c2ccc(Sc3ccccc3)o2)c1C	0	128.0	0	0	0	0	0	0
CC/C(=N\N=C1\SC(C)C(=O)N1Cc1ccco1)c1ccccc1 (stereo not given)	0	0	0	0	0	-	-	-
CCOC(=O)C1=C(C)NC2=C(C(=O)CC(c3cccs3)C2)C1c1cccs1 (stereo not given)	0	72[inhibitor]	0	0	0	0	0	0
Cc1ccsc1/C=N/n1c(-c2ccccn2)n[nH]c1=S	0	0	0	0	0	-	-	-
COc1ccc(S(=O)(=O)NCC(=O)N(CC(=O)NCC2CCCO2)c2c(C)cccc2C)cc1 (stereo not given)	0	0	0	0	0	-	-	-
O=C(NC(=S)NNC(=O)c1cnccn1)c1ccc(Cl)cc1	-10.0[inhibitor]	2.0[inhibitor]	0	0	0	0	0	0
CCN(CC)C1CCN(C(=O)c2cc(COc3ccc(-n4cncn4)cc3)on2)C1 (stereo not given)	0	0	0	0	0	-	-	-
COc1cccc(NC(=O)C(c2ccccc2)N2CCCCC2)c1 (stereo not given)	0	0	0	0	0	-	-	-
O=C(NCc1nc(-c2ccc(C(F)(F)F)cc2)no1)Nc1cc(Cl)cc(Cl)c1	179	136	0	52	0	0	0	0
Cc1ccc(NC(=O)CN(C)S(=O)(=O)c2cccc3cccnc23)cc1	0	0	0	0	0	-	-	-
SMILES	MEKK2 WT-MEK5	MEKK3 PB1 HTS	UBC13 polyUb	MEKK2 mut-MEK5	Apaf1 inhib	MEKK2wt confirm	MEKK2mut-MEK5	MEKK3 confirm
O=C(CSC1=Nc2ccccc2C2=NC(c3ccccc3)C(=O)N12)NC1CCCCC1 (stereo not given)	0	124	0	0	0	0	0	0
CCOc1ccc(S(=O)(=O)N(C)c2ccc(OCC(=O)NCc3ccc(C(=O)OC)cc3)cc2)cc1	0	0	0	0	0	-	-	-
CC1CCCCN1CCNC(=O)C1CCCN(c2ncnc3c2nc2n3CCCCC2)C1 (stereo not given)	0	0	0	0	0	-	-	-
O=C1c2ccccc2C(=O)c2c1cccc2-n1nnc2ccccc21	0	0	0	0	0	-	-	-
COc1cc(OC)c2c(-c3ccccc3)cc(=O)oc2c1C(CCN1CCCCC1)c1ccc2c(c1)OCO2 (stereo not given)	177	0	0	28	0	0	0	0
COC(=O)C1=C(C)N(Cc2ccccc2)C(=NCC(C)C)N[C@H]1c1ccccc1	0	0	0	0	0	-	-	-
Cc1ccc(-c2ccc(/C=N/O)o2)cc1[N+](=O)[O-]	0	0	0	0	0	-	-	-
Cn1cnnc1Sc1ccc(C(=O)OCC(=O)Nc2cc(Cl)cc(Cl)c2)cc1[N+](=O)[O-]	0	137.0	0	0	0	0	0	0
COc1cccc(/C=N/NC(=O)CCCc2ccc(OC)c(C)c2)c1	0	156	0	0	0	0	0	0
Cc1nnc(SCc2ccc([N+](=O)[O-])cc2)o1	0	0	0	0	0	-	-	-
CC1(C)Cc2c(C#N)c(N)sc(=S)c2CS1	56.0[inhibitor]	0	0	0	0	0	0	0
Cc1cccc(OCc2nn[nH]n2)c1C	0	0	0	0	0	-	-	-
Cc1cccc(C)c1NC(=O)CSc1nnc(C2CCCCC2)o1	0	0	0	0	0	-	-	-
CC1Cc2ccccc2N1C(=O)Cn1cnc2ccccc21 (stereo not given)	0	0	0	0	0	-	-	-
O=c1c(N2CCOCC2)coc2ccccc12	0	0	0	0	0	-	-	-
S=C(NCc1ccccc1)N1CCN(C(=S)NCc2ccccc2)CC1	-	-	0	-	0	-	-	-
c1cc(Nc2ncnc3sccc23)cc(-c2nnc3n2CCCCC3)c1	-1.0[inhibitor]	-1.0[inhibitor]	0	0	0	0	0	0
CCCCC1=CC2=CC(=O)C(C)(OC(=O)c3ccc(Cl)nc3)C(=O)C2=CO1 (stereo not given)	0	0	0	0	0	-	-	-
COc1ccc(C(=O)NCC(=O)OCC(=O)Nc2ncc(Cl)cc2Cl)cc1[N+](=O)[O-]	-	-	0	-	0	-	-	-
O=C(O)CCn1c(SCCOc2ccccc2)nc2ccccc21	0	0	0	0	0	-	-	-
Cc1ccc(NC(=O)CN(C)S(=O)(=O)c2cccc3cccnc23)c(C)c1	0	134	0	0	0	0	0	0
CC(=O)N1CCN(C(=O)c2cccc(S(=O)(=O)N3CCN(c4ccc(F)cc4)CC3)c2)CC1	-	-	0	-	0	-	-	-
O=C(NC(C(=O)N/N=C/c1ccccn1)c1n[nH]c(=O)c2ccccc12)c1ccccc1 (stereo not given)	0	0	0	0	0	-	-	-
Cc1c(Cl)ccc2c(C(=O)NCCCn3nccc3C)cc(-c3ccccn3)nc12	0	0	0	0	0	-	-	-
Cc1cccc(-n2c(CNC(=O)c3cccc([N+](=O)[O-])c3C)n[nH]c2=S)c1	0	0	0	0	0	-	-	-

Screening data as filed in PubChem.
